In ChEMBL document CHEMBL1158454, “Discovery of a potent and orally active hedgehog pathway antagonist (IPI-926)” (J Med Chem, 2009):
pEC50: −log10 of the molar value. The source made the active and inactive calls. No cut-off for these calls is given here.

What was measured:
[1] = Inhibition of HedgeHog pathway in mouse C3H10T1/2 cells assessed as inhibition of 20-(S)-hydroxysterol/22-(S)-hydroxysterol-induced osteoblastic differentiation after 72 hrs by alkaline phosphatase assay; conditions: C3H 10T1/2, 72 h
in vitro = conditions: human
Mus musculus [2] = experiment: Antitumor activity against Ptc+/- Hic+/- mouse B837Tx cells allografted in NOD/SCID mouse assessed as effect on recurrence rate on post treatment at 40 mg/kg, po administered daily for 21 days; format: functional, organism-based; set-up: dose 40 mg/kg
In short: (§1)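 NOD/SCID mice given 1 × 10^6 B837Tx cells in the right hind flank. Once tumors reached about 100-200 mm³, N=10/group were gavaged daily for 21 days. Vehicle: 30% (w/w) HPBCD in 0.1 M citrate phosphate buffer, pH 3, dosing solutions 5-10 mg/mL. Tumors measured in two perpendicular dimensions by caliper 3 times weekly. Regrowth monitored over a 21-day post-treatment phase.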

Mus musculus [3] = experiment: Antitumor activity against Ptc+/- Hic+/- mouse B837Tx cells allografted in NOD/SCID mouse assessed as tumor-free interval on 21 days post treatment at 40 mg/kg, po administered daily for 21 days; format: functional
In short: as §1

Mus musculus [4] = experiment: Antitumor activity against Ptc+/- Hic+/- mouse B837Tx cells allografted in NOD/SCID mouse assessed as median time to unmeasurable tumor volume at 40 mg/kg, po administered daily for 21 days; format: functional
In short: as §1

Row | SMILES | pEC50 [1] | half-life at 0.5 µM (in vitro; microsomes) [min] | also measured
1 | CC1=C2C[C@H]3[C@@H](CC[C@@H]4c5c[nH]nc5CC[C@@]43C)[C@@H]2CC[C@@]2(C1)O[C@@H]1C[C@H](C)CN[C@H]1[C@H]2C | 6.66 | 27 | 
2 | CO[C@@H]1CC[C@@]2(C)[C@H](CC[C@H]3[C@@H]4CC[C@@]5(CC(C)=C4C[C@@H]32)O[C@@H]2C[C@H](C)CN[C@H]2[C@H]5C)C1 | 6.74 | 20 | 
3 | CC1=C2C[C@H]3[C@@H](CC[C@@H]4C[C@H](N)CC[C@@]43C)[C@@H]2CC[C@@]2(C1)O[C@@H]1C[C@H](C)CN[C@H]1[C@H]2C | < 6.00 |  | 
4 | CC1=C2C[C@H]3[C@@H](CC[C@@H]4C[C@@H](O)CC[C@@]43C)[C@@H]2CC[C@@]2(C1)O[C@@H]1C[C@H](C)CN[C@H]1[C@H]2C | 7.64 |  | half-life at 0.5 µM (in vitro; liver microsomes): 20 min
5 | CC1=C2C[C@H]3[C@@H](CC[C@@H]4C/C(=N/O)CC[C@@]43C)[C@@H]2CC[C@@]2(C1)O[C@@H]1C[C@H](C)CN[C@H]1[C@H]2C | 7.82 | 45 | 
6 | CC1=C2C[C@H]3[C@@H](CC[C@@H]4C[C@@H](NS(C)(=O)=O)CC[C@@]43C)[C@@H]2CC[C@@]2(C1)O[C@@H]1C[C@H](C)CN[C@H]1[C@H]2C | 7.05 | 30 | 
7 | CC(=O)N[C@H]1CC[C@@]2(C)[C@H](CC[C@H]3[C@@H]4CC[C@@]5(CC(C)=C4C[C@@H]32)O[C@@H]2C[C@H](C)CN[C@H]2[C@H]5C)C1 | 6.52 | 60 | 
8 | CC(=O)N[C@@H]1CC[C@@]2(C)[C@H](CC[C@H]3[C@@H]4CC[C@@]5(CC(C)=C4C[C@@H]32)O[C@@H]2C[C@H](C)CN[C@H]2[C@H]5C)C1 | 7.77 | 65 | 
9 | CC1=C2C[C@H]3[C@@H](CC[C@@H]4C[C@@H](n5ccnn5)CC[C@@]43C)[C@@H]2CC[C@@]2(C1)O[C@@H]1C[C@H](C)CN[C@H]1[C@H]2C | 6.89 |  | half-life at 0.5 µM (in vitro; liver microsomes): 70 min
10 | CC1=C2C[C@H]3[C@@H](CC[C@@H]4CCCC[C@@]43C)[C@@H]2CC[C@@]2(C1)O[C@@H]1C[C@H](C)CN[C@H]1[C@H]2C | 6.12 |  | 
11 | CC1=C2C[C@H]3[C@@H](CC=C4C[C@@H](O)CC[C@@]43C)[C@@H]2CC[C@]12O[C@@H]1C[C@H](C)CN[C@H]1[C@H]2C |  |  | Activity (Mus musculus [2]): inactive; Activity (Mus musculus [3]): inactive; Activity (Mus musculus [4]): inactive
12 | CC1=C2C[C@H]3[C@@H](CC[C@@H]4CN(C)C(=O)CC[C@@]43C)[C@@H]2CC[C@@]2(C1)O[C@@H]1C[C@H](C)CN[C@H]1[C@H]2C | 7.40 | 46 | 
13 | CC1=C2C[C@H]3[C@@H](CC[C@@H]4Cc5nn(S(=O)(=O)c6ccc(C)cc6)cc5C[C@@]43C)[C@@H]2CC[C@@]2(C1)O[C@@H]1C[C@H](C)CN[C@H]1[C@H]2C | 6.05 |  | half-life at 0.5 µM (in vitro; liver microsomes): 65 min
14 | CC1=C2C[C@H]3[C@@H](CC[C@@H]4CC(=O)CC[C@@]43C)[C@@H]2CC[C@@]2(C1)O[C@@H]1C[C@H](C)CN[C@H]1[C@H]2C | 7.89 | 70 | 
